Values joined by “and” are separate entries in the source; they are usually repeats but may differ in a detail not shown here. Equal entries are not always repeated. Where two headings read alike, the source gives them in different places.

Data set [1] has as its system A549 cells. In words: Mitochondrial membrane potential, TRME staining, flow cytometry. Type of data set: cell-based, human. The following applies: 20 μM, 24 h (CCCP 20 μM, 1 h), FACS. The essentials: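 A549 cells were seeded at 1 × 10^5 per well, grown 24 h under normoxia, then exposed to compound for 24 h. After a PBS wash, cells were stained with TRME at 150 nM for 30 min; the positive control got CCCP before staining. Harvested cells were analysed by flow cytometry, excitation 488 and emission 575.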

Data set [2] has as its target Kv11.1 (hERG) potassium channel (Homo sapiens, UniProt Q12809). In words: [3H]dofetilide displacement assay on HEK293 Kv11.1 cell membranes. The format is binding. As to conditions: tested concentration 10 μM. The essentials: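 HEK293 Kv11.1 membranes (30 μg protein) were loaded with 2 nM [3H]dofetilide at 15 °C for 90 min. Dissociation was started with 10 μM unlabeled dofetilide, without or with 10 μM test compound, for 10 min. Samples were filtered through GF/B, washed twice with ice-cold buffer and counted by scintillation. Binding (%) = 100% − [3H]dofetilide binding remaining.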

For data set [3], the system named is A549 cells. In words: SRB cytotoxicity assay, 2D monolayer. Type of data set: cell-based, human. As to conditions: read-out: EC50 A549. The essentials: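 Cells were seeded in 96-well plates (A549 5000, A375 7000, MCF7 8000, MRC5 6000 cells/well) in OptiMEM with 2.4% FCS, then held 24 h at 37 °C, 7.0% CO2. Six concentrations were added in triplicate for 72 h. Plates were fixed with cold 10% TCA (4 °C, ≥4 h), stained with 0.6% SRB (30 min) and solubilized in 10 mM Tris; absorbance read at 510 nm. EC50 was taken versus untreated wells; three independent experiments, 95% CI.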

Chain of Kv11.1 (hERG) potassium channel (Q12809 whole entry): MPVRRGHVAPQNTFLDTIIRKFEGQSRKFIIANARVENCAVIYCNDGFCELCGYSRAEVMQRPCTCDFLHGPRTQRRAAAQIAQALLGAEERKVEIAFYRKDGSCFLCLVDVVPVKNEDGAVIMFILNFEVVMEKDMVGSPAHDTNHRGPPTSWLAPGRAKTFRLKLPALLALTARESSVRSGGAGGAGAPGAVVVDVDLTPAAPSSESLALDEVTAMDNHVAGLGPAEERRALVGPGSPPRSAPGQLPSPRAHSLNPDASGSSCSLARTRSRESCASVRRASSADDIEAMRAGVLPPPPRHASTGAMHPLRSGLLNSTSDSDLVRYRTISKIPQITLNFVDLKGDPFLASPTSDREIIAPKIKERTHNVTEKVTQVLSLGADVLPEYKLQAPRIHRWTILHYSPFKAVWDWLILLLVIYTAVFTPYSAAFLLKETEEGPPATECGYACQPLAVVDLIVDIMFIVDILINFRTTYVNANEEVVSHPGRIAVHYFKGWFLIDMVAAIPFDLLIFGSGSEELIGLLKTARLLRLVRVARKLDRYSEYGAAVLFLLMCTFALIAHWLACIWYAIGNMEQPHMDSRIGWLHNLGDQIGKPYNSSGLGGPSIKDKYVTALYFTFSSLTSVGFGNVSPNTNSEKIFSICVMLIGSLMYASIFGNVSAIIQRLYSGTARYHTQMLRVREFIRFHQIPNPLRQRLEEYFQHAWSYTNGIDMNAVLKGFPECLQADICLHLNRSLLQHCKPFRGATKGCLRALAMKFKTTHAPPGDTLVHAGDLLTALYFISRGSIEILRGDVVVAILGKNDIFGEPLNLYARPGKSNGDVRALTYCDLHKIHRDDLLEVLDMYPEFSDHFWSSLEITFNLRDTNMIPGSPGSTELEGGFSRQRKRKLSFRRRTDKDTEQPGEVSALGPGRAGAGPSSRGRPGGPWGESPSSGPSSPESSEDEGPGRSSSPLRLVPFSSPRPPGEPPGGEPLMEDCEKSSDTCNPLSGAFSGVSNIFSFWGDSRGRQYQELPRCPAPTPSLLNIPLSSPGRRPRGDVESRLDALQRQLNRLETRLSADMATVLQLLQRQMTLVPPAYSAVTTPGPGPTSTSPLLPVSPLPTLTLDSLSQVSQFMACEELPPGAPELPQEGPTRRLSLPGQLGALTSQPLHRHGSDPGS

For the molecule `N#CC(C#N)=NNc1cccc(Cl)c1` [CCCP, carbonyl cyanide m-chlorophenyl hydrazone, reference compound], in the data set with A549 cells [1], the “Influence on mitochondrial membrane potential” value is on record as “dramatically reduced percentage of intact mitochondrial membranes”.

Turning to `c1cc(Nc2cc3ccccc3cn2)nc(-c2cccc(Nc3cc4ccccc4cn3)n2)c1` [H2biqbpy1, N6,N6′-di(isoquinolin-3-yl)-[2,2′-bipyridine]-6,6′-diamine], in data set [2], the “Kv11.1 binding (100% - [3H]dofetilide binding remaining)” value was 36% and 36 ± 4%; the “[3H]dofetilide binding remaining” value was 64 ± 4%. Besides, the half-maximal effective concentration (EC50) (as a rule, the concentration at which the effect is half-maximal) in the data set with A549 cells [3] (Homo sapiens, A549, 72 h) is more than 200 µM.

With `c1cc(Nc2ccc3ccccc3n2)nc(-c2cccc(Nc3ccc4ccccc4n3)n2)c1` [H2biqbpy2, N6,N6′-di(quinolin-2-yl)-[2,2′-bipyridine]-6,6′-diamine], in data set [2], the “Kv11.1 binding (100% - [3H]dofetilide binding remaining)” value is 84% and 84 ± 4%; the “[3H]dofetilide binding remaining” value was found to be 16 ± 4%. Besides, in the data set with A549 cells [3] (Homo sapiens, A549, 72 h), the half-maximal effective concentration (EC50) is 12 µM.

`N.N.[Cl][Pt][Cl]` [cisplatin, reference compound]: the EC50 in the data set with A549 cells [3] (2D monolayer, hypoxic (1% O2)) is 24 µM.

The values above are taken from article PMC8154207 (JACS Au, 2021).
